In brackets after ≈: the same amount, converted by molar mass. Activity calls are given as the source filed them. The rule behind the calls is not given here.
What was measured:
[1] = system: Mycolicibacterium smegmatis; assay: Antimycobacterial activity against Mycobacterium smegmatis MC2 155 after 48 hrs by serial dilution method; assay type: functional; details: str. MC2 155, 48 h
How it was run: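 M. smegmatis grown in Middlebrook 7H9 with 10% albumin–dextrose complex and 0.03% Tween80 at 37 °C. Twofold serial dilutions of compound were combined with mid-log culture diluted to OD570 0.01, giving a final range of […] in 7H9 broth. Incubated in ambient air at 37 °C for 48 h. MIC taken as the lowest concentration preventing visible growth.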

[2] = system: Mycobacterium tuberculosis; assay: Antimycobacterial activity against Mycobacterium tuberculosis H37Rv ATCC 27294 after 7 days by microplate alamar blue assay; assay type: functional; details: H37Rv ATCC 27294, 168 h
How it was run: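 MABA run in 7H12 medium in 96-well plates for 7 days at 37 °C. Alamar Blue and Tween 80 were then added for a further 24 h. Fluorescence was read at 530/590 nm. MIC was the lowest concentration giving a 90% fluorescence (or luminescence) reduction versus controls. Luciferase reporter strains or intracellular ATP were used for compounds with background fluorescence. Isoniazid and rifampin were run as controls.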

HepG2 = assay: Cytotoxicity against human HepG2 cells assessed as reduction in cell viability after 72 hrs by MTT assay; assay type: cell-based; details: hepg2, 72 h
How it was run: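 HepG2 cells grown in Eagle's MEM with 10% FBS at 37 °C and 5% CO2. Cells were scraped, resuspended at ~1 × 10^6 cells/mL, plated and left 24 h, then exposed to compound at 400 to 0.2 µg/mL for 72 h. Viability read by MTT assay. IC50 (50% loss of viability) taken from a dose–response curve versus log10 concentration.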

[3] = system: Mycolicibacterium smegmatis; assay: Inhibition of alpha-mycolic acid biosynthesis in Mycobacterium smegmatis MC2 155 assessed as reduction in [1-14C]acetate incorporation at 5 times antibacterial MIC preincubated for 90 mins followed by [1-14C]acetate addition measured after 1 hr by liquid scintillation counting based TLC method; assay type: functional; details: str. MC2 155
[4] = system: Mycolicibacterium smegmatis; assay: Inhibition of alpha'-mycolic acid biosynthesis in Mycobacterium smegmatis MC2 155 assessed as reduction in [1-14C]acetate incorporation at 5 times antibacterial MIC preincubated for 90 mins followed by [1-14C]acetate addition measured after 1 hr by liquid scintillation counting based TLC method; assay type: functional; details: str. MC2 155
[5] = system: Mycolicibacterium smegmatis; assay: Inhibition of epoxy-mycolic acid biosynthesis in Mycobacterium smegmatis MC2 155 assessed as reduction in [1-14C]acetate incorporation at 5 times antibacterial MIC preincubated for 90 mins followed by [1-14C]acetate addition measured after 1 hr by liquid scintillation counting based TLC method; assay type: functional; details: str. MC2 155
[6] = system: Mycolicibacterium smegmatis; assay: Inhibition of fattyacid biosynthesis in Mycobacterium smegmatis MC2 155 assessed as reduction in [1-14C]acetate incorporation at 5 times antibacterial MIC preincubated for 90 mins followed by [1-14C]acetate addition measured after 1 hr by liquid scintillation counting based TLC method; assay type: functional; details: str. MC2 155
[7] = system: Mycolicibacterium smegmatis; assay: Antimycobacterial activity against Mycobacterium smegmatis MC2 155 infected in Balb/c mouse peritoneal macrophages assessed as increase in iNOS2 mRNA expression at 5 ug/ml after 6 hrs RT-PCR method; assay type: functional; details: str. MC2 155
How it was run: (§1)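 BALB/c peritoneal macrophages were cultured 48 h in RPMI-1640 with 10% FBS. Cells at 2 × 10⁶/ml were infected with mid-log, PBS-washed mc²155 at a macrophage:bacteria ratio of 1:10 for 6 h, then washed three times. Compound was added at 5 µg/mL for another 6 h. Total RNA was taken up in Trizol, 1 µg was used for cDNA, and PCR ran 40 cycles (94 °C 45 s, 60 °C 1 min, 72 °C 1 min).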

[8] = system: Mycolicibacterium smegmatis; assay: Antimycobacterial activity against Mycobacterium smegmatis MC2 155 infected in Balb/c mouse peritoneal macrophages assessed as upregulation of IL-12 mRNA expression at 5 ug/ml after 6 hrs RT-PCR method; assay type: functional; details: str. MC2 155; how it was run: as §1
[9] = system: Mycolicibacterium smegmatis; assay: Antimycobacterial activity against Mycobacterium smegmatis MC2 155 infected in Balb/c mouse peritoneal macrophages assessed as upregulation of IFN-gamma mRNA expression at 5 ug/ml after 6 hrs RT-PCR method; assay type: functional; details: str. MC2 155; how it was run: as §1
[10] = system: Mycolicibacterium smegmatis; assay: Antimycobacterial activity against Mycobacterium smegmatis MC2 155 infected in Balb/c mouse peritoneal macrophages assessed as downregulation of IL-10 mRNA expression at 5 ug/ml after 6 hrs RT-PCR method; assay type: functional; details: str. MC2 155; how it was run: as §1
Peritoneal macrophage = assay: Cytotoxicity against Balb/c mouse peritoneal macrophages assessed as reduction in cell viability after 48 hrs by MTT assay; assay type: cell-based
How it was run: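 Murine peritoneal macrophages, 1 × 10^6 cells/well, exposed to compound at 0.1 to 250 µg/ml in RPMI-1640 with 10% FBS for 48h. MTT (5 mg/ml) added for 3 h at 37°C, formazan dissolved in 0.04M HCl in isopropanol for 15 min at room temperature, absorbance read at 570 nm. IC50 (50% loss of viability) taken from a dose–response curve of percentage activity versus log10 concentration.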

[11] = system: Mycobacterium tuberculosis; assay: Antimycobacterial activity against Mycobacterium tuberculosis MC2 6030 after 2 to 3 weeks by agar plate method; assay type: functional
How it was run: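 Strain mc²6030 is a pantothenate auxotroph lacking RD1, grown at 37 °C in Sauton's medium plus 20 μg/ml pantothenic acid. Serial 10-fold dilutions of actively growing culture were plated on 7H10/OADC agar with 20 μg/ml pantothenic acid and increasing compound concentrations, from 10 mg/ml DMSO stocks. Plates were held 2–3 weeks at 37 °C. MIC was the concentration inhibiting 99% of growth; isoniazid served as control.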

With `CC(C)=CCOc1cccc(NC(=O)Nc2cccc(C#N)c2)c1` as the molecule, how does the MIC [1] read?
Its MIC is 25 µg/mL (≈ 77.8 µM).

And the MIC90 [2]?
The MIC90 was 9.2 µg/mL (≈ 28.6 µM).

And the Activity (HepG2)?
Its Activity is 172.6 µg/mL.

What about the inhibition [3] of the same molecule?
Its inhibition is “inactive”.

And the inhibition [4]?
Its inhibition is “inactive”.

And the inhibition [5]?
Its inhibition is “Active”.

What about the inhibition [6] of the same molecule?
Its inhibition is “inactive”.

And the Activity [7]?
Its Activity is “Active”.

What about the Activity [8] of the same molecule?
The Activity was “Active”.

What about the Activity [9] of the same molecule?
The Activity was “Active”.

What about the Activity [10] of the same molecule?
The Activity was “Active”.

What about the Activity (Peritoneal macrophage) of the same molecule?
Its Activity is 159.4 µg/mL.

What does the source list for `CC(C)=CCOc1ccc(NC(=O)Nc2ccccc2)cc1`?
MIC [1]: 25 µg/mL (≈ 84.4 µM); MIC90 [2]: 43.1 µg/mL (≈ 145 µM); MIC99 [11]: 30 µg/mL (≈ 101 µM); Activity (HepG2): 124.7 µg/mL; inhibition [3]: inactive; inhibition [4]: inactive; inhibition [5]: inactive; inhibition [6]: inactive; Activity (Peritoneal macrophage): 109.5 µg/mL

Which MIC [1] does the source give for `CC(C)=CCOc1cccc(NC(=O)Nc2ccccc2C)c1` here?
Its MIC is 12.5 µg/mL (≈ 40.3 µM).

What about the MIC90 [2] of the same molecule?
The MIC90 was 5.2 µg/mL (≈ 16.8 µM).

What about the MIC99 [11] of the same molecule?
The MIC99 was 1 µg/mL (≈ 3.22 µM).

What about the Activity (HepG2) of the same molecule?
The Activity was 163.4 µg/mL.

What about the inhibition [3] of the same molecule?
The inhibition was “inactive”.

What about the inhibition [4] of the same molecule?
Its inhibition is “inactive”.

What about the inhibition [5] of the same molecule?
Its inhibition is “Active”.

What about the inhibition [6] of the same molecule?
Its inhibition is “inactive”.

And the Activity [7]?
Its Activity is “Active”.

And the Activity [8]?
Its Activity is “Active”.

And the Activity [9]?
The Activity was “Active”.

What about the Activity [10] of the same molecule?
Its Activity is “Active”.

What about the Activity (Peritoneal macrophage) of the same molecule?
The Activity was 140.5 µg/mL.

Which results are given for `CC(C)=CCOc1cccc(NC(=O)Nc2cccc(C(=O)O)c2)c1`?
MIC [1]: 12.5 µg/mL (≈ 36.7 µM); MIC90 [2]: 16.5 µg/mL (≈ 48.5 µM); Activity (HepG2): 132.6 µg/mL; inhibition [3]: inactive; inhibition [4]: inactive; inhibition [5]: Active; inhibition [6]: inactive; Activity (Peritoneal macrophage): 120.4 µg/mL

With `CCCCOc1ccc(NC(=O)Nc2ccccc2C)cc1` as the molecule, how does the MIC [1] read?
Its MIC is 100 µg/mL (≈ 335 µM).

And the MIC90 [2]?
The MIC90 was 7 µg/mL (≈ 23.5 µM).

And the MIC99 [11]?
The MIC99 was 100 µg/mL (≈ 335 µM).

And the Activity (HepG2)?
Its Activity is 130.5 µg/mL.

And the inhibition [3]?
Its inhibition is “inactive”.

What about the inhibition [4] of the same molecule?
Its inhibition is “inactive”.

And the inhibition [5]?
The inhibition was “Active”.

And the inhibition [6]?
The inhibition was “inactive”.

And the Activity (Peritoneal macrophage)?
Its Activity is 125.7 µg/mL.

Which results are given for `CC(C)=CCOc1cccc(NC(=O)Nc2cccc([N+](=O)[O-])c2)c1`?
MIC [1]: 3.21 µg/mL (≈ 9.4 µM); MIC90 [2]: 6 µg/mL (≈ 17.6 µM); MIC99 [11]: 2 µg/mL (≈ 5.86 µM); Activity (HepG2): 113.7 µg/mL; inhibition [3]: inactive; inhibition [4]: inactive; inhibition [5]: Active; inhibition [6]: inactive; Activity [7]: Active; Activity [8]: inactive; Activity [9]: inactive; Activity [10]: Active; Activity (Peritoneal macrophage): 94.1 µg/mL

— ChEMBL document CHEMBL4041500, “Attenuation of Mycobacterium species through direct and macrophage mediated pathway by unsymmetrical diaryl urea” (Eur J Med Chem, 2017)
